# Measurements from ChEMBL document CHEMBL1806391, “Synthesis and biological evaluation of novel 5-alkyl-2-arylthio-6-((3,4-dihydroquinolin-1(2H)-yl)methyl)pyrimidin-4(3H)-ones as potent non-nucleoside HIV-1 reverse transcriptase inhibitors” (Bioorg Med Chem, 2011).
# Active and inactive are the calls of the source. The rule behind the calls is not given here.
# Key:
# [1] = system: Human immunodeficiency virus 2; assay: Antiviral activity against Human immunodeficiency virus 2 ROD infected in human MT4 cells assessed as inhibition of viral replication; format: functional, organism-based; details: ISOLATE ROD
# Summary of the method: (§1)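 MT-4 cells, spun 5 min at 1000 rpm, were resuspended at 6 × 10⁵ cells/mL and infected with HIV-1 IIIB or HIV-2 ROD. Compounds were added at the start in serial fivefold dilutions, in triplicate wells. Viability was read by MTT reduction at 540 and 690 nm five days post-infection. EC₅₀ is the concentration giving 50% protection from viral cytopathic effect, using the median OD of three wells.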
# [2] = Selectivity index, ratio of CC50 for human MT4 cells to EC50 for wild type Human immunodeficieny virus 1 3B infected in human MT4 cells; format: toxicity, cell-based; details: read-out: Ratio CC50/EC50
# Summary of the method: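 SI is CC₅₀ in mock-infected MT-4 cells divided by EC₅₀ against HIV-1 IIIB, both from 5-day MTT assays in triplicate wells.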
# [3] = system: Human immunodeficiency virus 1; assay: Antiviral activity against wild type Human immunodeficiency virus 1 3B infected in human MT4 cells assessed as protection against virus-induced cytotoxicity after 5 days by MTT assay; format: functional, organism-based; details: MT4, 120 h; summary of the method: as §1
# [4] = Cytotoxic activity against human MT4 cells assessed as viability of mock-infected cells after 5 days by MTT assay; format: cell-based
# Summary of the method: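 Mock-infected, exponentially growing MT-4 cells (6 × 10⁵ cells/mL) were exposed to serial fivefold compound dilutions in triplicate wells. After 5 days, viability was read by MTT formazan absorbance at 540 and 690 nm. CC₅₀ is the concentration that lowered OD540 of the mock-infected control by 50%, using the median OD of three wells.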
# [5] = system: Human immunodeficiency virus 2; assay: Antiviral activity against wild type Human immunodeficiency virus 2 ROD infected in human MT4 cells assessed as protection against virus-induced cytotoxicity after 5 days by MTT assay; format: functional, organism-based; details: Human immunodeficiency virus 2, ISOLATE ROD, MT4, 120 h; summary of the method: as §1
SMILES,inhibition [1],selectivity ratio [2],EC50 [3],CC50 at 120 h [4],EC50 [5]
CCc1c(CN2CCCc3ccccc32)nc(SCc2ccc(OC)cc2)[nH]c1=O,inactive,244,0.59 µM,147 µM,> 147 µM
COc1ccc(CSc2nc(CN3CCCc4ccccc43)cc(=O)[nH]2)cc1,inactive,7,25.1 µM,181 µM,> 181 µM
COc1ccc(C(=O)CSc2nc(CN3CCCc4ccccc43)c(C)c(=O)[nH]2)cc1,inactive,144,0.42 µM,60.7 µM,> 60.7 µM
CCc1c(CN2CCCc3ccccc32)nc(SCc2ccccc2)[nH]c1=O,inactive,< 1,> 4.8 µM,4.8 µM,> 4.8 µM
Cc1c(CN2CCCc3ccccc32)nc(SCc2ccccc2)[nH]c1=O,inactive,< 1,> 6.69 µM,6.69 µM,> 6.69 µM
CCc1c(CN2CCCc3ccccc32)nc(SCc2ccc(C#N)cc2)[nH]c1=O,inactive,125,0.48 µM,59.7 µM,> 59.7 µM
Cc1c(CN2CCCc3ccccc32)nc(SCc2ccc(F)cc2)[nH]c1=O,inactive,< 1,> 8.67 µM,8.67 µM,> 8.67 µM
Cc1c(CN2CCCc3ccccc32)nc(SCC(=O)c2ccc(C#N)cc2)[nH]c1=O,inactive,6,7.35 µM,44.5 µM,> 44.5 µM
COc1ccc(CSc2nc(CN3CCCc4ccccc43)c(C)c(=O)[nH]2)cc1,inactive,93,0.64 µM,59.6 µM,> 59.6 µM
Cc1c(CN2CCCc3ccccc32)nc(SCc2ccc(C#N)cc2)[nH]c1=O,inactive,7,1.78 µM,13 µM,> 13 µM
Cc1cn([C@H]2C[C@H](N=[N+]=[N-])[C@@H](CO)O2)c(=O)[nH]c1=O [ZIDOVUDINE],,> 6190,,> 93.5 µM,
Cc1c(CN2CCCc3ccccc32)nc(SCC(=O)c2ccc(Cl)cc2)[nH]c1=O,inactive,19,2.16 µM,42.1 µM,> 42.1 µM
O=c1cc(CN2CCCc3ccccc32)nc(SCc2ccc(Cl)cc2)[nH]1,inactive,< 1,> 53.6 µM,> 53.6 µM,> 53.6 µM
Cc1c(CN2CCCc3ccccc32)nc(SCc2ccc(Cl)cc2)[nH]c1=O,inactive,≤ 29,≥ 2.25 µM,65.5 µM,> 65.5 µM
Cc1ccnc2c1NC(=O)c1cccnc1N2C1CC1 [NEVIRAPINE],,,,> 15 µM,
CCc1c(CN2CCCc3ccccc32)nc(SCC(=O)c2ccc(OC)cc2)[nH]c1=O,inactive,164,0.38 µM,61.8 µM,> 61.8 µM
N#Cc1ccc(C(=O)CSc2nc(CN3CCCc4ccccc43)cc(=O)[nH]2)cc1,inactive,> 1,> 197 µM,> 197 µM,> 197 µM
Cc1c(CN2CCCc3ccccc32)nc(SCC(=O)c2ccccc2)[nH]c1=O,inactive,31,0.39 µM,12.2 µM,> 12.2 µM
COc1ccc(C(=O)CSc2nc(CN3CCCc4ccccc43)cc(=O)[nH]2)cc1,inactive,7,24 µM,160 µM,> 160 µM
O=C1Nc2ccc(Cl)cc2[C@@](C#CC2CC2)(C(F)(F)F)O1 [EFAVIRENZ],,> 1430,,> 6.34 µM,
Cc1c(CN2CCCc3ccccc32)nc(SCc2ccc([N+](=O)[O-])cc2)[nH]c1=O,inactive,41,1.88 µM,76.9 µM,> 76.9 µM
CCc1c(CN2CCCc3ccccc32)nc(SCC(=O)c2ccc(C#N)cc2)[nH]c1=O,inactive,109,1.06 µM,115 µM,> 115 µM
